Measured values from ChEMBL document CHEMBL1134485, “Diguanidino and "reversed" diamidino 2,5-diarylfurans as antimicrobial agents” (2001).
Values after ≈ are worked out from the molar mass of the structure shown.

Tests used:
Candida albicans [1] = assay: In vitro minimum fungicidal concentration against Candida albicans.; format: functional
Summary of the method: (§1)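 Yeast MFC: after broth macrodilution (RPMI 1640/MOPS pH 7.0, 0.5 × 10³ to 2.5 × 10³ CFU/mL, 35 °C, 48 h or 72 h for C. neoformans, drug 100 to 0.09 µg/mL), 100 µL from tubes with complete inhibition plated on Sabouraud agar; lowest concentration yielding three or fewer colonies recorded.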

Aspergillus flavus [2] = assay: Minimum inhibitory concentration required to inhibit 100% inoculum of Aspergillus flavus 194.99; format: functional
Candida albicans [3] = assay: Minimum fungicidal concentration against Candida albicans A39; format: functional; summary of the method: as §1
Candida albicans [4] = assay: Minimum inhibitory concentration required to inhibit 100% inoculum of Candida albicans A39; format: functional
Aspergillus flavus [5] = assay: Minimum inhibitory concentration required to inhibit 100% inoculum of Aspergillus flavus 141.88; format: functional
Cryptococcus neoformans = assay: Minimum inhibitory concentration required to inhibit 80% inoculum of Cryptococcus neoformans H99; format: functional
Summary of the method: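 Broth macrodilution following NCCLS M27-T, drug dilutions 100 to 0.09 µg/mL, in RPMI 1640 with glutamine, no bicarbonate, MOPS 0.165 M, pH 7.0. Inoculum grown at 35 °C, 0.5 × 10³ to 2.5 × 10³ CFU/mL, incubated at 35 °C and interpreted at […]. MIC80 is the lowest concentration with turbidity […] of the growth control.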

Rhizopus arrhizus [6] = assay: Minimum inhibitory concentration required to inhibit 80% inoculum of Rhizopus arrhizus 117.89; format: functional
Summary of the method: (§2)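 Mould broth macrodilution, drug dilutions 100 to 0.09 µg/mL, in RPMI 1640 buffered at pH 7.0 with 0.165 M MOPS. Isolates are grown on Sabouraud dextrose agar at 30 °C for 4-14 days. Conidia are harvested in 0.85% NaCl/0.05% Tween 80, counted by hemocytometer, and diluted to 0.5 × 10³ to 2.5 × 10³ CFU/mL. Cultures incubated at 30 °C for 48-72 h until the control grows. MIC80 read visually against the growth control.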

Aspergillus flavus [7] = assay: Minimum fungicidal concentration against Aspergillus flavus 107.96; format: functional
Summary of the method: (§3)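 Mould MFC: 100 µL aliquots from macrodilution tubes (RPMI 1640/MOPS pH 7.0, 0.5 × 10³ to 2.5 × 10³ CFU/mL conidial inoculum, 30 °C, 48-72 h, drug 100 to 0.09 µg/mL) showing complete growth inhibition plated on Sabouraud agar; MFC taken as lowest drug concentration giving three or fewer colonies.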

Candida albicans [8] = assay: Minimum fungicidal concentration against Candida albicans 149.97; format: functional; summary of the method: as §1
Candida albicans [9] = assay: Minimum inhibitory concentration required to inhibit 80% inoculum of Candida albicans 116.98; format: functional
Summary of the method: (§4)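 Broth macrodilution following NCCLS M27-T, drug dilutions 100 to 0.09 µg/mL, in RPMI 1640 with glutamine, no bicarbonate, buffered to pH 7.0 with 0.165 M MOPS. Inoculum grown at 35 °C, adjusted to 0.5 × 10³ to 2.5 × 10³ CFU/mL, incubated at 35 °C and read at 48 h. MIC80 is the lowest concentration giving […] visual turbidity relative to the growth-control tube.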

Aspergillus fumigatus [10] = assay: Minimum inhibitory concentration required to inhibit 100% inoculum of Aspergillus fumigatus 165.86; format: functional
Aspergillus fumigatus [11] = assay: Minimum inhibitory concentration required to inhibit 100% inoculum of Aspergillus fumigatus 153.90; format: functional
Aspergillus flavus [12] = assay: Minimum fungicidal concentration against Aspergillus flavus 141.88; format: functional; summary of the method: as §3
[13] = test system: Mycobacterium tuberculosis; assay: In vitro minimum inhibitory concentration required to inhibit Mycobacterium tuberculosis; format: functional
Summary of the method: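 M. tuberculosis H37Rv grown in BACTEC 12B medium; fluorometric broth microdilution (Microplate Alamar Blue Assay). […] MIC = lowest concentration reducing relative fluorescence units by ≥90% relative to control culture. Testing done by TAACF.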

Aspergillus fumigatus [14] = assay: Minimum inhibitory concentration required to inhibit 100% inoculum of Aspergillus fumigatus 182.99; format: functional
Candida albicans [15] = assay: Minimum inhibitory concentration required to inhibit 80% inoculum of Candida albicans 126.97; format: functional; summary of the method: as §4
Aspergillus fumigatus [16] = assay: Minimum inhibitory concentration required to inhibit 80% inoculum of Aspergillus fumigatus 168.95; format: functional
Fusarium solani [17] = assay: Minimum fungicidal concentration against Fusarium solani 152.89; format: functional; summary of the method: as §3
Aspergillus flavus [18] = assay: Minimum inhibitory concentration required to inhibit 100% inoculum of Aspergillus flavus 107.96; format: functional
Aspergillus fumigatus [19] = assay: Minimum inhibitory concentration required to inhibit 80% inoculum of Aspergillus fumigatus 182.99; format: functional
Candida albicans [20] = assay: In vitro minimum inhibitory concentration against Candida albicans.; format: functional
Aspergillus fumigatus [21] = assay: Minimum inhibitory concentration required to inhibit 100% inoculum of Aspergillus fumigatus 119.00; format: functional
Aspergillus fumigatus [22] = assay: Minimum fungicidal concentration against Aspergillus fumigatus 153.90; format: functional; summary of the method: as §3
Rhizopus arrhizus [23] = assay: Minimum fungicidal concentration against Rhizopus arrhizus 117.89; format: functional; summary of the method: as §3
Aspergillus fumigatus [24] = assay: Minimum fungicidal concentration against Aspergillus fumigatus 119.00; format: functional; summary of the method: as §3
Fusarium solani [25] = assay: Minimum inhibitory concentration required to inhibit 80% inoculum of Fusarium solani 152.89; format: functional; summary of the method: as §2
Aspergillus flavus [26] = assay: Minimum inhibitory concentration required to inhibit 80% inoculum of Aspergillus flavus 107.96; format: functional
Candida albicans [27] = assay: Minimum inhibitory concentration required to inhibit 100% inoculum of Candida albicans 116.98; format: functional
Aspergillus fumigatus [28] = assay: Minimum inhibitory concentration required to inhibit 80% inoculum of Aspergillus fumigatus 119.00; format: functional
Rhizopus arrhizus [29] = assay: Minimum inhibitory concentration required to inhibit 100% inoculum of Rhizopus arrhizus 117.89; format: functional

## Cc1ccc(C(=N)Nc2ccc(-c3ccc(-c4ccc(NC(=N)c5ccc(C)cn5)cc4C)o3)c(C)c2)nc1
Candida albicans [1]
  MFC: 10 µg/mL (≈ 19.4 µM)
Aspergillus flavus [2]
  MIC: 6.25 µg/mL (≈ 12.1 µM)
Candida albicans [3]
  MFC: 25 µg/mL (≈ 48.6 µM)
Candida albicans [4]
  MIC: 1.56 µg/mL (≈ 3.03 µM)
Aspergillus flavus [5]
  MIC: 50 µg/mL (≈ 97.2 µM)
Cryptococcus neoformans
  MIC: 1.56 µg/mL (≈ 3.03 µM)
Rhizopus arrhizus [6]
  MIC: 0.78 µg/mL (≈ 1.52 µM)
Aspergillus flavus [7]
  MFC: > 100 µg/mL
Candida albicans [8]
  MFC: 6.25 µg/mL (≈ 12.1 µM)
Candida albicans [9]
  MIC: 1.56 µg/mL (≈ 3.03 µM)
Aspergillus fumigatus [10]
  MIC: 50 µg/mL (≈ 97.2 µM)
Aspergillus fumigatus [11]
  MIC: 50 µg/mL (≈ 97.2 µM)
Aspergillus flavus [12]
  MFC: > 100 µg/mL
[13]
  MIC: 2 µg/mL (≈ 3.89 µM)
Aspergillus fumigatus [14]
  MIC: 50 µg/mL (≈ 97.2 µM)
Candida albicans [15]
  MIC: 1.56 µg/mL (≈ 3.03 µM)
Aspergillus fumigatus [16]
  MIC: 10 µg/mL (≈ 19.4 µM)
Fusarium solani [17]
  MFC: 50 µg/mL (≈ 97.2 µM)
Aspergillus flavus [18]
  MIC: 50 µg/mL (≈ 97.2 µM)
Aspergillus fumigatus [19]
  MIC: 3.12 µg/mL (≈ 6.06 µM)
Candida albicans [20]
  MIC: ≤ 1 µg/mL
Aspergillus fumigatus [21]
  MIC: 50 µg/mL (≈ 97.2 µM)
Aspergillus fumigatus [22]
  MFC: > 100 µg/mL
Rhizopus arrhizus [23]
  MFC: 1.56 µg/mL (≈ 3.03 µM)
Aspergillus fumigatus [24]
  MFC: > 100 µg/mL
Fusarium solani [25]
  MIC: 3.12 µg/mL (≈ 6.06 µM)
Aspergillus flavus [26]
  MIC: 3.12 µg/mL (≈ 6.06 µM)
Candida albicans [27]
  MIC: 1.56 µg/mL (≈ 3.03 µM)
Nucleic Acid
  ΔTm: 24.3
Aspergillus fumigatus [28]
  MIC: 3.12 µg/mL (≈ 6.06 µM)
Rhizopus arrhizus [29]
  MIC: 1.56 µg/mL (≈ 3.03 µM)
